16 compounds from BindingDB's records for doi:10.1021/jm960153q (Rhône-Poulenc Rorer, 1996) can be followed below.

Chain of Low-density lipoprotein receptor (P01130 whole entry): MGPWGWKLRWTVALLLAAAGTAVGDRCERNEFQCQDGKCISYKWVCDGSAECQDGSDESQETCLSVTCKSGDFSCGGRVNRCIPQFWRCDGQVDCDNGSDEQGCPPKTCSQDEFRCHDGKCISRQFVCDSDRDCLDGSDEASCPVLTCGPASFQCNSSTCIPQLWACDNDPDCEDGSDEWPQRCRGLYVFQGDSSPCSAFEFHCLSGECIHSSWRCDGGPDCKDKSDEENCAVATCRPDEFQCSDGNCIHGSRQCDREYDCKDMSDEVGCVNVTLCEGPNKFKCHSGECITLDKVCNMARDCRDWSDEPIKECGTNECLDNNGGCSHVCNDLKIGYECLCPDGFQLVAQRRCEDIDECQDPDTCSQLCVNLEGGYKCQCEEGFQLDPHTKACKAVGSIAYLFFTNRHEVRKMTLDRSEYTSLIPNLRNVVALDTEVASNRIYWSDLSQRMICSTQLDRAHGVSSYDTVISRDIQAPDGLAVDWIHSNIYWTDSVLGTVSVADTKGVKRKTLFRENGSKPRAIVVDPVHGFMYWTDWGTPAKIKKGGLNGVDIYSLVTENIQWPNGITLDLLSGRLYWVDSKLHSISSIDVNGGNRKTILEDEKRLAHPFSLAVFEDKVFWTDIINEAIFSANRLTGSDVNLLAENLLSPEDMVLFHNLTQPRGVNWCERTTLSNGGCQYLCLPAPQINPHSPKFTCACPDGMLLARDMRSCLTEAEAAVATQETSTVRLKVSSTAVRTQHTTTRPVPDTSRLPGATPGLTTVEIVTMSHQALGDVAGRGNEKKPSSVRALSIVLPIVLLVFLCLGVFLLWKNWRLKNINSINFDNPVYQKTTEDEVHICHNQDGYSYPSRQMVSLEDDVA

Biological target in one experiment: not listed separately
The experiment in a line: Concentration at which one-half of the maximum Low density lipoprotein receptor is upregulated in HepG2 cells.
One may read the EC50 as the midpoint of the concentration-response curve. Low values mean greater potency, high ones weaker potency. For `Cc1ccc(NC(=O)CCC2CCCCC2)cc1NC(=O)c1cccnc1` [N-[5-(3-Cyclohexyl-propionylamino)-2-methyl-phenyl]-nicotinamide], the midpoint of the response, the EC50, lay at 1200 nM.

For `CC(=O)Oc1ccc(C(=O)Nc2cc(NC(=O)CCC3CCCCC3)ccc2C)cc1` [Acetic acid 4-[5-(3-cyclohexyl-propionylamino)-2-methyl-phenylcarbamoyl]-phenyl ester], the response was half-maximal at 2500 nM (EC50).

In turn, `Cc1ccc(NC(=O)CCC2CCCCC2)cc1/C=C(\C#N)c1cccnc1` [N-[3-((Z)-2-Cyano-2-pyridin-3-yl-vinyl)-4-methyl-phenyl]-3-cyclohexyl-propionamide] displayed an EC50 of 1000 nM.

Compound `Cc1ccc(NC(=O)CCC2CCCCC2)cc1C(=O)Nc1ccc(O)cc1` [5-(3-Cyclohexyl-propionylamino)-N-(4-hydroxy-phenyl)-2-methyl-benzamide] registered a 50% effective concentration (EC50) of 7000 nM.

`Cc1ccc(NC(=O)CCC2CCCCC2)cc1-c1nc2ccc(O)cc2[nH]1` [3-Cyclohexyl-N-[3-(5-hydroxy-1H-benzoimidazol-2-yl)-4-methyl-phenyl]-propionamide] returned an EC50 of 700 nM.

Turning to `Cc1ccc(NC(=O)CCC2CCCCC2)cc1NC(=O)c1ccc(O)cc1` [N-[5-(3-Cyclohexyl-propionylamino)-2-methyl-phenyl]-4-hydroxy-benzamide], the midpoint of the response, the EC50, lay at 1700 nM.

Take `Cc1ccc(NC(=O)CCC2CCCCC2)cc1NC(=O)c1ccc(CO)cc1` [N-[5-(3-Cyclohexyl-propionylamino)-2-methyl-phenyl]-4-hydroxymethyl-benzamide]: the midpoint of the response, the EC50, lay at 7600 nM.

Compound `Cc1ccc(NC(=O)CCC2CCCCC2)cc1/C=C(\C#N)c1ccc2c(c1)OCO2` [N-[3-((Z)-2-Benzo[1,3]dioxol-5-yl-2-cyano-vinyl)-4-methyl-phenyl]-3-cyclohexyl-propionamide] had a concentration giving a half-maximal response (EC50) of 700 nM.

Compound `Cc1ccc(NC(=O)CCC2CCCCC2)cc1-c1nc2ccccc2[nH]1` [N-[3-(1H-Benzoimidazol-2-yl)-4-methyl-phenyl]-3-cyclohexyl-propionamide] had an EC50 of 1300 nM.

On to `Cc1ccc(NC(=O)CCC2CCCCC2)cc1NC(=O)c1ccccc1` [N-[5-(3-Cyclohexyl-propionylamino)-2-methyl-phenyl]-benzamide], for which the midpoint of the response, the EC50, lay at 2000 nM.

Turning to `Cc1ccc(NC(=O)CCCC2CCCCC2)cc1NC(=O)c1ccc(O)cc1` [N-[5-(4-Cyclohexyl-butyrylamino)-2-methyl-phenyl]-4-hydroxy-benzamide], a half-maximal response (EC50) required 4000 nM.

`Cc1ccc(NC(=O)CCC2CCCCC2)cc1NC(=O)c1cccc(O)c1` [N-[5-(3-Cyclohexyl-propionylamino)-2-methyl-phenyl]-3-hydroxy-benzamide]: it took 2000 nM to reach a half-maximal effect (EC50).

`Cc1ccc(C(=O)NCCC2CCCCC2)cc1NC(=O)c1ccc(O)cc1` [N-(2-Cyclohexyl-ethyl)-3-(4-hydroxy-benzoylamino)-4-methyl-benzamide] came in with an EC50 of 2000 nM.

For the compound `Cc1ccc2nc(-c3cc(NC(=O)CCC4CCCCC4)ccc3C)[nH]c2c1` [3-Cyclohexyl-N-[4-methyl-3-(5-methyl-1H-benzoimidazol-2-yl)-phenyl]-propionamide], the EC50 was determined as 1300 nM.

Turning to `Cc1ccc(NC(=O)CCC2CCCCC2)cc1NC(=O)c1ccc(N)cc1` [4-Amino-N-[5-(3-cyclohexyl-propionylamino)-2-methyl-phenyl]-benzamide], the EC50 turned out to be 3800 nM.

The target of another experiment is Low-density lipoprotein receptor (Homo sapiens, UniProt P01130). Briefly: Concentration at which one-half the maximum Low density lipoprotein receptor up-regulation is observed in HepG2 cells. A digest of the protocol:
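HepG2 cells in 96-well plates at 10 000 cells/well, grown 3 days to 80% confluence. Compounds added in DMEM with 1% BSA for 24 h at several concentrations. Formaldehyde-fixed cells probed with MAC-C7 (0.5 µg/mL, 60 min, 4 °C), then alkaline phosphatase-linked anti-mouse IgG, then fluorogenic substrate. EC50 is the concentration giving half-maximal upregulation, determined only when upregulation at 3 µM exceeded 40%. Five replicates.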
`Cc1ccc(C(=O)CCCC2CCCCC2)cc1NC(=O)c1cccnc1` [N-[5-(4-Cyclohexyl-butyryl)-2-methyl-phenyl]-nicotinamide]: the half-maximal effective concentration (EC50) is 2000 nM.
